The target in data set [1] is T1, DNA-directed DNA polymerase (Enterobacteria phage T4, UniProt P04415).
T1 sequence (P04415 whole entry): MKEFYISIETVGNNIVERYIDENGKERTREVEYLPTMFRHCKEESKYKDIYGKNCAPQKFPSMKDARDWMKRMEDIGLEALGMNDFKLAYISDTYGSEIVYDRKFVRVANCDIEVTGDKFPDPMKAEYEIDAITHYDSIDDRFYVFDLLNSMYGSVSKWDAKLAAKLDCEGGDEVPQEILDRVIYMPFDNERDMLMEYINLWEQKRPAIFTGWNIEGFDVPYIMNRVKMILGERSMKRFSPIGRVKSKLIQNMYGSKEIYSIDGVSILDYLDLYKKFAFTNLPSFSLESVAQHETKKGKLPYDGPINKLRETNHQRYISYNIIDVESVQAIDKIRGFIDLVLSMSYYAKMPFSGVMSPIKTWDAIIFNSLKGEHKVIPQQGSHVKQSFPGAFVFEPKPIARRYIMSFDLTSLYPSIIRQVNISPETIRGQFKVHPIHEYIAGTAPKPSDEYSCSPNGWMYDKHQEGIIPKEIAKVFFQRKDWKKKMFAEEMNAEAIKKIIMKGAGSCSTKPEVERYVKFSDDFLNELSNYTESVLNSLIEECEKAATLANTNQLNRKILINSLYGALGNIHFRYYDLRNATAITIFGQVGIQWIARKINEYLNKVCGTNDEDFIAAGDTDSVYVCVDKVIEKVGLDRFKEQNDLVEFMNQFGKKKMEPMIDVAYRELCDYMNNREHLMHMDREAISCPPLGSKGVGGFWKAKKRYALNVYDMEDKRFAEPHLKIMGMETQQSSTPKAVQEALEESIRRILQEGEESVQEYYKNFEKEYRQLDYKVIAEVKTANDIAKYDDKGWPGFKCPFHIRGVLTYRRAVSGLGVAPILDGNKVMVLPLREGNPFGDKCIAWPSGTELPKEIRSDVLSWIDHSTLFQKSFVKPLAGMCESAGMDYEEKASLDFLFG
The data set is described as follows: Inhibition of T4 bacteriophage DNA polymerase assessed as inhibition of incorporation of dTTP into poly(dA)/oligo(dT)18 after 60 mins. Further details: species or system Tequatrovirus T4. Put shortly:
(§1)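 Compound in DMSO was sonicated for 30 s, then held with enzyme (0.05 units final) at 0 °C for 10 min in 50 mM Tris-HCl pH 7.5, 1 mM DTT, 50% glycerol, 0.1 mM EDTA. The mixture was added to the standard reaction mix with poly(dA)/oligo(dT)18 (A/T = 2/1) and dTTP, 37 °C, 60 min. Activity was relative to no-inhibitor control; mean ± SE, three independent experiments.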

Data set [2] can be described thus: Growth inhibition of HUVEC cells after 72 hrs by WST-1 assay. In kind it is cell-based. Conditions: human. Summed up: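 Normal cells (HDF, HUVEC) were grown in Eagle's MEM with 4.5 g/L glucose, 10% FCS, 5 mM L-glutamine and penicillin/streptomycin, 37 °C, 5% CO2. Cells were seeded at 1 × 10^4 per well, cultured 12 h, then exposed to compound (0.5% DMSO final) for 72 h. Viability was read by WST-1 at 450/630 nm. GI50 given as mean ± SE of five experiments.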
Background: Tetrazolium assays rely on reduction of a dye to a coloured formazan, in cell work by metabolically active cells.

In the next data set the target is T2, DNA polymerase kappa (Homo sapiens, UniProt Q9UBT6).
T2 sequence (Q9UBT6 whole entry): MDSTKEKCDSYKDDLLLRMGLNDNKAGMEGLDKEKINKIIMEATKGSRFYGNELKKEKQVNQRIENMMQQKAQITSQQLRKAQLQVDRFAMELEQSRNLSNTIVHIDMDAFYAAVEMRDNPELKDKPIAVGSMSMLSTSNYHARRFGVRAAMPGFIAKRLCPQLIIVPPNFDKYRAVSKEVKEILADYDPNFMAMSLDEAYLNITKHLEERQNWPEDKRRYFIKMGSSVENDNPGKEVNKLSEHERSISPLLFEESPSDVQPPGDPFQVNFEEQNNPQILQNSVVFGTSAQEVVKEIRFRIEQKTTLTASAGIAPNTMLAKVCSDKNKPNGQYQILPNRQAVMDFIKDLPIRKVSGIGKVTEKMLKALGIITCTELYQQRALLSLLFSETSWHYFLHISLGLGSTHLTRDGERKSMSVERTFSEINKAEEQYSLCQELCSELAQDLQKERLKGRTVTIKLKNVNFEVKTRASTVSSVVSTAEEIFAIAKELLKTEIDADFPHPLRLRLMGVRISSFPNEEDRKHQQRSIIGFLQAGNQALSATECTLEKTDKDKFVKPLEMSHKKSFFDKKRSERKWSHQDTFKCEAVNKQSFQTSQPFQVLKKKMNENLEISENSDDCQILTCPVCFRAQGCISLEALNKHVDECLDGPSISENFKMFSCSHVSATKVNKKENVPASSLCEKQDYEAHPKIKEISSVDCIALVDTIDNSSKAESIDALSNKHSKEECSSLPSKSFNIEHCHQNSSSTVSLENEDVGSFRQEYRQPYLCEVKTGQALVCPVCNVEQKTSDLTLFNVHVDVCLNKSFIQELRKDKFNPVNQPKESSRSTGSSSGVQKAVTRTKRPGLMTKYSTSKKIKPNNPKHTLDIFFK
The data set is described as follows: Inhibition of human C-terminal-His6-tagged DNA polymerase kappa expressed in Escherichia coli assessed as inhibition of incorporation of dTTP into poly(dA)/oligo(dT)18 after 60 mins. Put shortly: as §1

A further data set has as its target Deoxyribonuclease-1 (Bos taurus, UniProt P00639). The data set is described as follows: Inhibition of bovine deoxyribonuclease 1 using [3H]-labelled DNA after 30 mins by agarose gel electrophoresis.
A further data set relates to BALL-1. The data set is described as follows: Growth inhibition of human BALL-1 cells after 24 hrs by WST-1 assay. To be noted: BALL-1, 24 h. In kind it is functional. Summed up:
(§2)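 Cancer cells were grown in McCoy's 5A with 10% FBS and penicillin/streptomycin, 37 °C, 5% CO2. Cells were seeded at 1 × 10^4 per well, cultured 12 h, then given compound (10 mM DMSO stock diluted in medium, 0.5% DMSO) for 24 h. WST-1 was added for 4 h and absorbance read at 450/630 nm. GI50 given as mean ± SE, five independent experiments.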

Data set [3] concerns the target DNA nucleotidylexotransferase (Bos taurus, UniProt P06526). The data set is described as follows: Inhibition of calf TdT assessed as inhibition of incorporation of dTTP into oligo(dT)18(3'OH) after 60 mins. Put shortly:
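Enzyme (0.05 units) was preincubated with compound in DMSO at 0 °C for 10 min in Tris-HCl pH 7.5/DTT/glycerol/EDTA buffer, then reacted at 37 °C for 60 min. Substrates were poly(rA)/oligo(dT)18 (A/T = 2/1) plus dTTP for HIV-1 RT, and oligo(dT)18 (3′-OH) primer plus dTTP for calf thymus TdT. Activity was relative to uninhibited control; mean ± SE of three experiments.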

The nature of data set [4]: Inhibition of human DNA polymerase epsilon assessed as inhibition of incorporation of dTTP into poly(dA)/oligo(dT)18 after 60 mins. Put shortly: as §1
A further data set deals with Tequatrovirus T4. The experiment in a line: Inhibition of T4 bacteriophage DNA polymerase assessed as inhibition of incorporation of dTTP into activated DNA primer after 60 mins.
The next data set relates to HeLa. The experiment in a line: Growth inhibition of human HeLa cells after 24 hrs by WST-1 assay. In kind it is functional. Put shortly: as §2
In the next data set the test system is NUGC-3. The experiment in a line: Growth inhibition of human NUGC3 cells after 24 hrs by WST-1 assay. To be noted: NUGC-3, 24 h. The class given is functional. Put shortly:
as §2

Active and inactive are the calls of the source. No cut-off for these calls is given here.

In general, IC50 refers to the midpoint of a concentration-inhibition curve. Usually GI50 stands for the concentration at which growth is held to half of that of the control. Low readings indicate more potent growth inhibition, high ones less potent growth inhibition.

Chain of Deoxyribonuclease-1 (P00639 whole entry): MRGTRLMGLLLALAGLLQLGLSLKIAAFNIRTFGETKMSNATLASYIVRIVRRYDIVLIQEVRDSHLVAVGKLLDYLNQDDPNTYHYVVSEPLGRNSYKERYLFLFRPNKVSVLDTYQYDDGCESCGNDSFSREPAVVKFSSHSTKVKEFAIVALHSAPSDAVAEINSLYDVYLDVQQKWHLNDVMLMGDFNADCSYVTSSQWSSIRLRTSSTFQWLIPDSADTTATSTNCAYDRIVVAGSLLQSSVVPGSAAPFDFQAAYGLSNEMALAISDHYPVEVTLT
Chain of DNA nucleotidylexotransferase (P06526 whole entry): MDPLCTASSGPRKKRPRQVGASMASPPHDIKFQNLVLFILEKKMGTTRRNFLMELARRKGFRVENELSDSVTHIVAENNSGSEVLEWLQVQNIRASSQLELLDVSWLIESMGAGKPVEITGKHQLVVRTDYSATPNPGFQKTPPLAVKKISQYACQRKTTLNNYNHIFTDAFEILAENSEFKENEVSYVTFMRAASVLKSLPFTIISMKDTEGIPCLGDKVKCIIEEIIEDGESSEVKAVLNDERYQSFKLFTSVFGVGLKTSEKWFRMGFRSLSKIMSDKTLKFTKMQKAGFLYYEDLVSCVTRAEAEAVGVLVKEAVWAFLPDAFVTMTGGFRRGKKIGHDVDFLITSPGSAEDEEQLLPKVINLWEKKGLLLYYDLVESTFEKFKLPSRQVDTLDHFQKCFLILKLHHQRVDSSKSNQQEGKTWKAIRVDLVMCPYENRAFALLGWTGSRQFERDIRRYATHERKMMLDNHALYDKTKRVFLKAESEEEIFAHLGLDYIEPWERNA

As for `Cc1cc(O)cc(O)c1C(=O)O[C@H]1[C@@H]2COC(/C=C/CO)=CC2=CC(=O)[C@@]1(C)O` [PINOPHILIN B], the IC50 in data set [1] is more than 200 µM; at DNA polymerase kappa, 88.9 µM; against Deoxyribonuclease-1 it was more than 200 µM; in data set [3], more than 200 µM; in data set [4], 93.9 µM. This compound showed a GI50 at 72 h in data set [2] of more than 200 µM. Besides, the GI50 in the data set on BALL-1 was 90.4 µM; in the data set on HeLa, 99 µM; in the data set with NUGC-3, 96.8 µM. In the data set with Tequatrovirus T4, the inhibition entry was “inactive”.
For the compound `C/C=C/C1=CC2=CC(=O)[C@@](C)(O)[C@@H](OC(=O)c3c(C)cc(O)cc3O)[C@@H]2CO1`, the IC50 was more than 200 µM in [1]; 59.8 µM at DNA polymerase kappa; more than 200 µM against Deoxyribonuclease-1; more than 200 µM in data set [3]; 65.6 µM in [4]. In data set [2], the GI50 at 72 h was more than 200 µM. The results for the GI50 in the data set on BALL-1, in the data set on HeLa and in the data set with NUGC-3 were 62 µM, 68.8 µM and 66.4 µM, respectively. Moreover, in the data set with Tequatrovirus T4, the inhibition entry is “inactive”.
Take `C/C=C/C1=CC2=CC(=O)[C@@](C)(OC(=O)c3c(C)cc(O)cc3O)[C@@H](O)[C@@H]2CO1` [PINOPHILIN A]: the IC50 in data set [1] is more than 200 µM; at DNA polymerase kappa, 48.6 µM; against Deoxyribonuclease-1, more than 200 µM; in data set [3] it was more than 200 µM; in [4] it was 52 µM. In addition, the GI50 at 72 h in [2] is more than 200 µM. Besides, the GI50 in the data set on BALL-1 is 50.2 µM; in the data set with HeLa, 55.6 µM; in the data set with NUGC-3 it was 54.7 µM. The inhibition result with Tequatrovirus T4 is “inactive”.

For the origin of these results see ChEMBL document CHEMBL2010709, “Pinophilins A and B, inhibitors of mammalian A-, B-, and Y-family DNA polymerases and human cancer cell proliferation” (J Nat Prod, 2012).
